Measured values as given in ChEMBL document CHEMBL1127620, “Synthesis and antibacterial activity of thiazolopyrazine-incorporated tetracyclic quinolone antibacterials” (1994).
In brackets after ≈: the same amount, converted by molar mass.

Columns and labels:
Assay type in all cases: functional
Mus musculus [1] = organism: Mus musculus; experiment: Compound was tested for oral efficacy on systemic infections caused by Staphylococcus aureus IID803 in mice
How it was run: (§1)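 Male ddY mice (25 g) infected intraperitoneally with 0.5 mL overnight brain heart infusion culture diluted in 5% gastric mucin, about 35 to 500 times the LD50. Compound given orally 1 h post-infection, as 1% aqueous gum arabic suspension or distilled water solution. Four dose groups of five mice. Survival followed daily for 7 days; ED50 by Weil method.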

Klebsiella pneumoniae = experiment: In vitro minimum inhibitory concentration against gram-negative Kp, Klebsiella pneumoniae B54.
How it was run: (§2)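 Two-fold agar dilution on Sensitivity Disk Agar-N (Japan Society of Chemotherapy method). Overnight broth cultures diluted in buffered saline with 0.01% gelatin to about 10⁶ CFU/mL. One loopful (5 μL/spot) inoculated onto plates containing graded agent concentrations. Incubation 37 °C, 18 h. MIC = lowest concentration inhibiting visible growth.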

Staphylococcus aureus [2] = experiment: In vitro minimum inhibitory concentration against gram-positive Sa (F), Staphylococcus aureus FDA 209P JC-1.; how it was run: as §2
Staphylococcus aureus [3] = experiment: In vitro minimum inhibitory concentration against gram-positive Sa (I), Staphylococcus aureus IID803.; how it was run: as §2
Escherichia coli [4] = experiment: Compound was tested for in vitro antibacterial activity (minimum inhibition concentration) against gram-negative Ec(K), Escherichia coli KC-14.
How it was run: as §2, with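 “10⁶ CFU/mL; one” for “10⁶ CFU/mL. One”, “plates with” for “plates containing”, “18 h;” for “18 h.”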

Mus musculus [5] = organism: Mus musculus; experiment: Compound was tested for oral efficacy on systemic infections caused by Escherichia coli KC-14 in mice.; how it was run: as §1
Mus musculus [6] = organism: Mus musculus; experiment: Compound was tested for oral efficacy on systemic infections caused by Escherichia coli KC-14 in mice; how it was run: as §1
Mus musculus [7] = organism: Mus musculus; experiment: Compound was tested for oral efficacy on systemic infections caused by Staphylococcus aureus IID803 in mice.; how it was run: as §1
Escherichia coli [8] = experiment: Compound was tested for in vitro antibacterial activity (minimum inhibition concentration) against gram-negative Ec(K), Escherichia coli KC-14; how it was run: as §2
[9] = test system: Staphylococcus epidermidis; experiment: In vitro minimum inhibitory concentration against gram-positive Se, Staphylococcus epidermidis IAM 1296.; how it was run: as §2

MIC (Klebsiella pneumoniae)	MIC (Staphylococcus aureus [2])	MIC (Staphylococcus aureus [3])	Compound	ED50 (Mus musculus [1])	ED50 (Mus musculus [6])	further results
0.05 µg/mL (≈ 0.128 µM)	–	–	CN1Cc2csc3c(C(=O)O)c(=O)c4cc(F)c(N5CCOCC5)c1c4n23	> 12 mg/kg	–	–
–	0.05 µg/mL	0.05 µg/mL	CCN1[C@H](C)CN(c2c(F)cc3c(=O)c(C(=O)O)c4scc5n4c3c2N(C)C5)C[C@@H]1C.Cl	–	–	–
0.025 µg/mL (≈ 0.06 µM)	–	–	CNCC1CCN(c2c(F)cc3c(=O)c(C(=O)O)c4scc5n4c3c2N(C)C5)C1 (centres undefined)	> 12 mg/kg	–	–
–	0.025 µg/mL (≈ 0.0581 µM)	–	C[C@@H]1CN(c2c(F)cc3c(=O)c(C(=O)O)c4scc5n4c3c2N(C)C5)C[C@H](C)N1C	–	2 mg/kg	ED50 (Mus musculus [7]): 2 mg/kg
0.05 µg/mL	–	–	CCNCC1CCN(c2c(F)cc3c(=O)c(C(=O)O)c4scc5n4c3c2N(C)C5)C1.Cl (centres undefined)	> 12 mg/kg	–	–
0.05 µg/mL (≈ 0.124 µM)	–	0.05 µg/mL (≈ 0.124 µM)	CN1CCN(c2c(F)cc3c(=O)c(C(=O)O)c4scc5n4c3c2N(C)C5)CC1	3 mg/kg	–	MIC (Escherichia coli [8]): 0.05 µg/mL (≈ 0.124 µM); ED50 (Mus musculus [5]): 1 mg/kg
–	0.05 µg/mL (≈ 0.116 µM)	0.05 µg/mL (≈ 0.116 µM)	CCC1CN(c2c(F)cc3c(=O)c(C(=O)O)c4scc5n4c3c2N(C)C5)CCN1C (centres undefined)	–	–	–
–	0.05 µg/mL (≈ 0.12 µM)	0.05 µg/mL (≈ 0.12 µM)	C[C@@H]1CN(c2c(F)cc3c(=O)c(C(=O)O)c4scc5n4c3c2N(C)C5)C[C@H](C)N1	–	> 2 mg/kg	MIC (Escherichia coli [4]): 0.05 µg/mL (≈ 0.12 µM)
–	0.025 µg/mL (≈ 0.0617 µM)	0.0125 µg/mL (≈ 0.0308 µM)	CN1Cc2csc3c(C(=O)O)c(=O)c4cc(F)c(N5CCSCC5)c1c4n23	> 12 mg/kg	–	MIC [9]: 0.025 µg/mL (≈ 0.0617 µM)
–	0.05 µg/mL	0.05 µg/mL	CCC1CN(c2c(F)cc3c(=O)c(C(=O)O)c4scc5n4c3c2N(C)C5)CCN1.Cl (centres undefined)	–	–	–
0.025 µg/mL (≈ 0.0644 µM)	–	–	CN1Cc2csc3c(C(=O)O)c(=O)c4cc(F)c(N5CCC(N)C5)c1c4n23 (centres undefined)	–	> 2 mg/kg	–

The next lines start with the compound.

Compound	MIC (Klebsiella pneumoniae)	MIC (Staphylococcus aureus [2])	MIC (Staphylococcus aureus [3])	ED50 (Mus musculus [1])	ED50 (Mus musculus [6])	further results
CN1Cc2csc3c(C(=O)O)c(=O)c4cc(F)c(N5CCC(O)C5)c1c4n23 (centres undefined)	–	–	–	> 12 mg/kg	–	–
CCN1CCN(c2c(F)cc3c(=O)c(C(=O)O)c4scc5n4c3c2N(C)C5)CC1	0.05 µg/mL (≈ 0.12 µM)	–	0.05 µg/mL (≈ 0.12 µM)	3 mg/kg	–	MIC (Escherichia coli [4]): 0.05 µg/mL (≈ 0.12 µM); ED50 (Mus musculus [5]): 1 mg/kg
CN1Cc2csc3c(C(=O)O)c(=O)c4cc(F)c(N5CCNCC5)c1c4n23	0.025 µg/mL (≈ 0.0644 µM)	–	–	–	> 2 mg/kg	–
CN1Cc2csc3c(C(=O)O)c(=O)c4cc(F)c(N5CCCC5)c1c4n23	–	–	–	–	–	ED50 (Mus musculus [5]): > 2 mg/kg
CC1COc2c(N3CCN(C)CC3)c(F)cc3c(=O)c(C(=O)O)cn1c23 (centres undefined) [OFLOXACIN]	–	–	–	11 mg/kg	1 mg/kg	–
CC1CN(c2c(F)cc3c(=O)c(C(=O)O)c4scc5n4c3c2N(C)C5)CCN1.Cl (centres undefined)	–	–	–	–	> 2 mg/kg	–
CC1CN(c2c(F)cc3c(=O)c(C(=O)O)c4scc5n4c3c2N(C)C5)CCN1C (centres undefined)	–	–	–	–	2 mg/kg	ED50 (Mus musculus [7]): 3 mg/kg
